A word on the IC50: it is the concentration needed to halve the response being measured.

The structures appear in SMILES notation. Where a SMILES comes first, the peptide text is derived from it.

The species named for one experiment is Rattus norvegicus. The experiment can be described thus: Concentration of peptide at 50% maximal histamine release at concentration 10e-5 M. Type of experiment: functional. The method, boiled down: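 Rat peritoneal mast cells (Sprague–Dawley) lavaged into carbonate- and divalent-cation-free Tyrode's with 15 mM Hepes pH 7.2, 0.1% BSA, purified on Accudenz gradient; (1–2) × 10^3 cells/well with peptide, 37 °C 20 min. Residual cellular histamine freed by Triton X-100 then TFA, measured fluorometrically with phthalaldehyde/NaOH; n = 6; nonlinear regression.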
`CC[C@H](C)[C@H](N)C(=O)N[C@@H](CCCCN)C(=O)N[C@@H](CS)C(=O)N[C@@H](CC(N)=O)C(=O)N[C@@H](CS)C(=O)N[C@@H](C)C(=O)N[C@@H](CCCN=C(N)N)C(=O)N[C@@H](Cc1c[nH]cn1)C(=O)N[C@H](C(=O)N[C@H](C(=O)N[C@@H](CCCCN)C(=O)N1CCC[C@H]1C(=O)N[C@@H](Cc1c[nH]cn1)C(=O)N[C@H](C(=O)N[C@@H](CS)C(=O)N[C@@H](CCCN=C(N)N)C(=O)N[C@@H](CCCCN)C(=O)N[C@H](C(=O)N[C@@H](CS)C(=O)NCC(=O)N[C@@H](CCCCN)C(=O)N[C@@H](CC(N)=O)C(N)=O)[C@@H](C)CC)[C@@H](C)CC)[C@@H](C)CC)C(C)C` (H-IKCNCARHVIKPHICRKICGKN-NH2) returned an ED50 of 12.54.

`CC[C@H](C)[C@H](N)C(=O)N[C@@H](CCCCN)C(=O)N[C@@H](CS)C(=O)N[C@@H](CC(N)=O)C(=O)N[C@@H](CS)C(=O)N[C@@H](CCCCN)C(=O)N[C@@H](CCCN=C(N)N)C(=O)N[C@@H](Cc1c[nH]cn1)C(=O)N[C@H](C(=O)N[C@H](C(=O)N[C@@H](C)C(=O)N1CCC[C@H]1C(=O)N[C@@H](Cc1c[nH]cn1)C(=O)N[C@H](C(=O)N[C@@H](CS)C(=O)N[C@@H](CCCN=C(N)N)C(=O)N[C@@H](CCCCN)C(=O)N[C@H](C(=O)N[C@@H](CS)C(=O)NCC(=O)N[C@@H](CCCCN)C(=O)N[C@@H](CC(N)=O)C(N)=O)[C@@H](C)CC)[C@@H](C)CC)[C@@H](C)CC)C(C)C` (H-IKCNCKRHVIAPHICRKICGKN-NH2) registered an ED50 of 1.07.

Compound `CC[C@H](C)[C@H](N)C(=O)N[C@@H](CCCCN)C(=O)N[C@@H](CS)C(=O)N[C@@H](CC(N)=O)C(=O)N[C@@H](CS)C(=O)N[C@@H](CCCCN)C(=O)N[C@@H](CCCN=C(N)N)C(=O)N[C@@H](Cc1c[nH]cn1)C(=O)N[C@H](C(=O)N[C@H](C(=O)N[C@@H](CCCCN)C(=O)N1CCC[C@H]1C(=O)N[C@@H](Cc1c[nH]cn1)C(=O)N[C@H](C(=O)N[C@@H](CS)C(=O)N[C@@H](CCCN=C(N)N)C(=O)N[C@@H](C)C(=O)N[C@H](C(=O)N[C@@H](CS)C(=O)NCC(=O)N[C@@H](CCCCN)C(=O)N[C@@H](CC(N)=O)C(N)=O)[C@@H](C)CC)[C@@H](C)CC)[C@@H](C)CC)C(C)C` (H-IKCNCKRHVIKPHICRAICGKN-NH2) returned an ED50 of 0.77.

The target of the next experiment is T1, High affinity immunoglobulin epsilon receptor subunit alpha (Homo sapiens, UniProt P12319).
T1 sequence (P12319 whole entry): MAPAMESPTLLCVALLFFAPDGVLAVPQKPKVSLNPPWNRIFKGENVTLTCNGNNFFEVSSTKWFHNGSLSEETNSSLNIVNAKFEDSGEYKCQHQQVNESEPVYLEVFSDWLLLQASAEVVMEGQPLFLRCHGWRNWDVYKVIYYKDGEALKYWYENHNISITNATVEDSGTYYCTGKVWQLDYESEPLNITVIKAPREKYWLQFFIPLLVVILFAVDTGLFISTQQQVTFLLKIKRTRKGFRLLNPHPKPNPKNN
The experiment can be described thus: Binding affinity towards Fc-epsilon RI-alpha mast cell receptor human mast cell receptor was determined. In outline:
(§1)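 Competitive fluorescence polarization: FcεRIα subunit of human IgE receptor expressed in insect cells (7 nM) with fluorescein-labelled MCD peptide tracer (4 nM) in PBS pH 7.4, unlabelled peptide 7–500 μM, 25 °C 5 min. Ex 485/em 535 nm, mP; tracer-alone background subtracted; mean of many consecutive readings; IC50 by nonlinear regression.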
As to `CC[C@H](C)[C@H](N)C(=O)N[C@@H](CCCCN)C(=O)N[C@@H](CS)C(=O)N[C@@H](CC(N)=O)C(=O)N[C@@H](CS)C(=O)N[C@@H](CCCCN)C(=O)N[C@@H](CCCN=C(N)N)C(=O)N[C@@H](Cc1c[nH]cn1)C(=O)N[C@H](C(=O)N[C@H](C(=O)N[C@@H](CCCCN)C(=O)N1CCC[C@H]1C(=O)N[C@@H](Cc1c[nH]cn1)C(=O)N[C@H](C(=O)N[C@@H](CS)C(=O)N[C@@H](CCCN=C(N)N)C(=O)N[C@@H](CCCCN)C(=O)N[C@H](C(=O)N[C@@H](CS)C(=O)NCC(=O)N[C@@H](CCCCN)C(=O)N[C@@H](CC(N)=O)C(N)=O)[C@@H](C)CC)[C@@H](C)CC)[C@@H](C)CC)C(C)C` (H-IKCNCKRHVIKPHICRKICGKN-NH2), the IC50 worked out at 114 µM.

The next experiment concerns the target T1, High affinity immunoglobulin epsilon receptor subunit alpha. The experiment can be described thus: Binding affinity towards Fc-epsilon RI-alpha human mast cell receptor was determined. In outline:
as §1
In turn, `CC[C@H](C)[C@H](N)C(=O)N[C@@H](C)C(=O)N[C@@H](CS)C(=O)N[C@@H](CC(N)=O)C(=O)N[C@@H](CS)C(=O)N[C@@H](CCCCN)C(=O)N[C@@H](CCCN=C(N)N)C(=O)N[C@@H](Cc1c[nH]cn1)C(=O)N[C@H](C(=O)N[C@H](C(=O)N[C@@H](CCCCN)C(=O)N1CCC[C@H]1C(=O)N[C@@H](Cc1c[nH]cn1)C(=O)N[C@H](C(=O)N[C@@H](CS)C(=O)N[C@@H](CCCN=C(N)N)C(=O)N[C@@H](CCCCN)C(=O)N[C@H](C(=O)N[C@@H](CS)C(=O)NCC(=O)N[C@@H](CCCCN)C(=O)N[C@@H](CC(N)=O)C(N)=O)[C@@H](C)CC)[C@@H](C)CC)[C@@H](C)CC)C(C)C` (H-IACNCKRHVIKPHICRKICGKN-NH2) gave an IC50 of 82 µM.

`CC[C@H](C)[C@H](N)C(=O)N[C@@H](CCCCN)C(=O)N[C@@H](CS)C(=O)N[C@@H](CC(N)=O)C(=O)N[C@@H](CS)C(=O)N[C@@H](C)C(=O)N[C@@H](CCCNC(=N)N)C(=O)N[C@@H](Cc1cnc[nH]1)C(=O)N[C@H](C(=O)N[C@H](C(=O)N[C@@H](CCCCN)C(=O)N1CCC[C@H]1C(=O)N[C@@H](Cc1cnc[nH]1)C(=O)N[C@H](C(=O)N[C@@H](CS)C(=O)N[C@@H](CCCNC(=N)N)C(=O)N[C@@H](CCCCN)C(=O)N[C@H](C(=O)N[C@@H](CS)C(=O)NCC(=O)N[C@@H](CCCCN)C(=O)N[C@@H](CC(N)=O)C(N)=O)[C@@H](C)CC)[C@@H](C)CC)[C@@H](C)CC)C(C)C` (H-IKCNCARHVIKPHICRKICGKN-NH2): the half-inhibitory concentration (IC50) is 71 µM. The IC50 values of the last two compounds are within 1.5-fold of each other.

Compound `CC[C@H](C)[C@H](N)C(=O)N[C@@H](CCCCN)C(=O)N[C@@H](CS)C(=O)N[C@@H](CC(N)=O)C(=O)N[C@@H](CS)C(=O)N[C@@H](CCCCN)C(=O)N[C@@H](CCCNC(=N)N)C(=O)N[C@@H](Cc1cnc[nH]1)C(=O)N[C@H](C(=O)N[C@H](C(=O)N[C@@H](C)C(=O)N1CCC[C@H]1C(=O)N[C@@H](Cc1cnc[nH]1)C(=O)N[C@H](C(=O)N[C@@H](CS)C(=O)N[C@@H](CCCNC(=N)N)C(=O)N[C@@H](CCCCN)C(=O)N[C@H](C(=O)N[C@@H](CS)C(=O)NCC(=O)N[C@@H](CCCCN)C(=O)N[C@@H](CC(N)=O)C(N)=O)[C@@H](C)CC)[C@@H](C)CC)[C@@H](C)CC)C(C)C` (H-IKCNCKRHVIAPHICRKICGKN-NH2) registered an IC50 of 153 µM.

`CC[C@H](C)[C@H](N)C(=O)N[C@@H](CCCCN)C(=O)N[C@@H](CS)C(=O)N[C@@H](CC(N)=O)C(=O)N[C@@H](CS)C(=O)N[C@@H](CCCCN)C(=O)N[C@@H](CCCNC(=N)N)C(=O)N[C@@H](Cc1cnc[nH]1)C(=O)N[C@H](C(=O)N[C@H](C(=O)N[C@@H](CCCCN)C(=O)N1CCC[C@H]1C(=O)N[C@@H](Cc1cnc[nH]1)C(=O)N[C@H](C(=O)N[C@@H](CS)C(=O)N[C@@H](CCCNC(=N)N)C(=O)N[C@@H](C)C(=O)N[C@H](C(=O)N[C@@H](CS)C(=O)NCC(=O)N[C@@H](CCCCN)C(=O)N[C@@H](CC(N)=O)C(N)=O)[C@@H](C)CC)[C@@H](C)CC)[C@@H](C)CC)C(C)C` (H-IKCNCKRHVIKPHICRAICGKN-NH2) yielded an IC50 of 153 µM.

`CC[C@H](C)[C@H](N)C(=O)N[C@@H](CCCCN)C(=O)N[C@@H](CS)C(=O)N[C@@H](CC(N)=O)C(=O)N[C@@H](CS)C(=O)N[C@@H](CCCCN)C(=O)N[C@@H](CCCN=C(N)N)C(=O)N[C@@H](Cc1c[nH]cn1)C(=O)N[C@H](C(=O)N[C@H](C(=O)N[C@@H](CCCCN)C(=O)N1CCC[C@H]1C(=O)N[C@@H](Cc1c[nH]cn1)C(=O)N[C@H](C(=O)N[C@@H](CS)C(=O)N[C@@H](CCCN=C(N)N)C(=O)N[C@@H](CCCCN)C(=O)N[C@H](C(=O)N[C@@H](CS)C(=O)NCC(=O)N[C@@H](C)C(=O)N[C@@H](CC(N)=O)C(N)=O)[C@@H](C)CC)[C@@H](C)CC)[C@@H](C)CC)C(C)C` (H-IKCNCKRHVIKPHICRKICGAN-NH2) gave a 50% inhibitory concentration (IC50) of 153 µM.

For the origin of these results see ChEMBL document CHEMBL1145832, “Histamine-releasing activity and binding to the FcepsilonRI alpha human mast cell receptor subunit of mast cell degranulating peptide analogues with alanine substitutions” (J Med Chem, 2003).
